High-throughput results (PubChem BioAssay)
B2AR ag: agonists of human beta-2 adrenergic receptor inducing internalization | Am2.2-beta2AR cells, FAP receptor internalization, flow cytometry | P07550 | 340,000 tested, 0.43% active | response, % (test concentration not listed) | AID 504454;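 active = response above a set limit, near 3 SD of response in nonfluorescent compounds, cut at about 42% in these data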
CCR6 antag: blocks CCL20-driven beta-arrestin recruitment at human CCR6 | P51684 | CHO-K1 CCR6 PathHunter beta-arrestin, luminescence, CCL20-stimulated | inhibition, % at 20 µM | 340,000 tested, 0.49% active;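 active = compounds whose inhibition of the agonist-driven luminescence signal at 20 µM reaches about 50%, limit read from the data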;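 note: cells stimulated with CCL20 at 14 nM final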
CXCR6 inh: blocks human CXCR6 beta-arrestin recruitment | CHO-K1 PathHunter CXCR6 beta-arrestin, luminescence | 360,000 tested, 0.36% active | AID 602244 | inhibition, % at 20 µM | O00574; in the data active = inhibition above about 34%, passing the limit was not always enough;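 note: antagonist mode with CXCL16 agonist at 10 nM final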
APJ ag: APJ receptor agonism | P35414 | 330,000 tested, 0.11% active | CHO-K1 APJ PathHunter beta-arrestin, luminescence; 0% DMSO wells, 100% apelin | activation, % at 20 µM;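 active = activation more than six SD over the plate average, tested at 20 µM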
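Test system: CHO-K1 APJ beta-arrestin complementation cell line. Amount: cell density 1000 per well. Controls: DMSO negative, 10 nM Apelin-13 positive. Signal: luminescent beta-gal fragment complementation, chemiluminescent substrate. Read-out basis: agonist-driven arrestin binding to APJ. Timing: compound stimulation 90 min at 25 °C, detection 60 min.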
APJ antagonist: antagonists of human APJ apelin receptor | P35414 | CHO-K1 APJ beta-arrestin complementation, luminescence | inhibition, % at 20 µM | 330,000 tested, 0.32% active;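 active = inhibition above about 40% at 20 µM, limit read from the data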;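 note: cells challenged with 10 nM apelin-13 agonist together with compound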
EBI2 antag: blocks human EBI2 receptor beta-arrestin signaling | P32249 | EBI2 beta-arrestin recruitment, luminescence, 7a,25-OHC stimulated | inhibition, % at 5 µM | 360,000 tested, 0.81% active | AID 651636; in the data active = inhibition above about 38%;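 note: enzyme fragment complementation signal reports receptor beta-arrestin coupling in cells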
EBI2 conf: confirmation of human EBI2 receptor antagonists; shares compounds with EBI2 antag; inhibition, % at 5 µM; EBI2 beta-arrestin luminescence, 7a,25-OHC antagonism; 2,400 tested, 29% active; AID 651997;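 active = inhibition of at least 50%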
EBI2 agonist: EBI2 agonism counter-screen; shares compounds with EBI2 antag; EBI2-expressing cells, agonist mode, luminescence, 60 min; 0% vehicle, 100% 7α,25-dihydroxycholesterol control; activation, % at 5 µM; 2,400 tested, under 10 active; AID 652000;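 active = activation of at least 50%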
bGal cs: inhibits E. coli beta-galactosidase, counter-screen for EBI2 antagonists | inhibition, % at 5 µM | shares compounds with EBI2 antag | purified beta-galactosidase, luminescent Galacton Star, 15 min | 2,400 tested, 1% active;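 active = replicate-average signal at least 3 plate SD below neutral wells, shown as high inhibition, flagging enzyme-inhibiting false positives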;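 note: higher means stronger loss of beta-gal luminescence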
Each line names hits and unclear results; the compound was inactive in the other large screens (follow-up assays come after a bar, where shown). Shown are actives, neighbours in structure and some others; about 1.8% of the full set was active somewhere.

COC(=O)C1CCN(C(=O)Nc2ccc(OC)cc2)CC1	none
Cc1ccc(OCCCC(=O)N2CCN(S(=O)(=O)c3cccc(F)c3)CC2)cc1	EBI2 antag 52.8 | EBI2 conf inactive | EBI2 agonist inactive | bGal cs inactive
CC(=O)N1C[C@H]2CON(C)[C@H]2C[C@H]1c1cccc(-c2ccc(C#N)cc2)c1	none (no result: B2AR ag, CCR6 antag, APJ ag, APJ antagonist)
Cc1ccc(/C=C/C(=O)N2CCc3ccccc3C2)cc1	none
CCOc1ccc(-n2c(-c3ccco3)nc3c(cnn3-c3ccc(C)cc3)c2=O)cc1	EBI2 antag 47 | EBI2 conf inactive | EBI2 agonist inactive | bGal cs inactive
COc1ccc2cc(-c3[nH]ncc3CN3CCCC3c3nonc3C)ccc2c1 (centres undefined)	EBI2 antag 45.9 | EBI2 conf inactive | EBI2 agonist inactive | bGal cs inactive
CCOC(=O)N1CCN(C(=O)COc2ccc3ccccc3c2Br)CC1	EBI2 antag 52 | EBI2 conf inactive | EBI2 agonist inactive | bGal cs inactive
